The source of these data is ChEMBL document CHEMBL1148267, “Synthesis and biological activity of a novel squalene epoxidase inhibitor, FR194738” (Bioorg Med Chem Lett, 2004).

A short description of series [1]: Partition coefficient (logP). The series is classed as physicochemical. The following applies: octanol/water.
For series [2], the species on record is Canis familiaris. In words: In vitro inhibitory activity was evaluated against dog squalence epoxidase. The series is classed as functional, Canis lupus familiaris. In short, it runs like this: (§1)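 Source of enzyme: dog or rat liver microsomes, or HepG2 cell homogenate for human, solubilized in 2% Triton X-100. Each was incubated with AMO-1680, FAD, NADPH, EDTA, [³H]squalene and drug for 90 min at 37 °C. The reaction was stopped with ethanolic KOH. Non-saponifiable lipids were separated by silica TLC and 2,3-oxidosqualene radioactivity was counted to give IC50.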

The species named for series [3] is Homo sapiens. In words: In vitro inhibitory activity was evaluated against human squalence epoxidase. Type of series: functional. Put shortly: as §1
Series [4] deals with HepG2. In words: In vitro inhibitory activity was evaluated on cholesterol biosynthesis in HepG2 cells. The series is classed as functional, cell-based. The following applies: Homo sapiens. In short, it runs like this: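 HepG2 cells were kept overnight in 10% human lipoprotein-deficient serum, then preincubated 1 h with drug. [¹⁴C]acetate was added for 2 h. Cells were lysed and saponified with ethanolic KOH. Digitonin was added to the non-saponifiable lipids, and radioactivity of the digitonin-coprecipitable sterols was counted to give IC50.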

The nature of series [5]: Compound was evaluated for area under the curve (0-8 h). Details: time < 8 hr. The series is classed as ADME, organism-based. The following applies: rat, in vivo. In short, it runs like this: (§2)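 Rats dosed orally with a single 10 mg/kg dose, given as a suspension in 0.5% methylcellulose. Plasma was sampled to derive Cmax, Tmax, AUC over 0–8 h and bioavailability.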
Series [6] in a line: Bioavailability in rat. The series is classed as ADME, organism-based. The following applies: in vivo. In short, it runs like this:
as §2

Series [7] can be described thus: Compound was evaluated for maximum concentration (Cmax) in suspension of 0.5% methylcellulose at a dose of 10 mg/kg in rat. The series is classed as ADME, organism-based. Details: dose 10 mg/kg. The following applies: in vivo. Put shortly:
as §2

The species entered for series [8] is Rattus norvegicus. In words: In vitro inhibitory activity was evaluated against rat squalence epoxidase. The series is classed as functional. In short, it runs like this:
as §1

Series [9] is described as follows: Compound was evaluated for maximum time(Tmax) in suspension of 0.5% methylcellulose at a dose of 10 mg/kg in rat. Details: dose 10 mg/kg. Type of series: ADME, organism-based. The following applies: in vivo. Put shortly: as §2
In series [10] the test system is Canis familiaris. In words: Compound was evaluated for change in the effect of plasma lipoprotein cholesterol level (HDL) at a dose of 10 mg/kg/day. Type of series: ADME, organism-based, Canis lupus familiaris. The following applies: dog, in vivo. Put shortly:
(§3)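 Male beagle dogs (9–11 kg, n=3) dosed orally twice daily for 28 days, at 3.2, 10 or 32 mg/kg/day. On day 14, serum lipoprotein fractions were separated by ultracentrifugation. LDL and HDL cholesterol were measured enzymatically and expressed as % change. Atherogenic index was taken as the LDL/HDL ratio.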

Series [11] deals with Canis familiaris. In words: Compound was evaluated for change in the effect of plasma lipoprotein cholesterol level (HDL) at a dose of 3.2 mg/kg/day. The following applies: dog, in vivo. The series is classed as ADME, organism-based, Canis lupus familiaris. In short, it runs like this: as §3
For series [12], the system named is Canis familiaris. In words: Compound was evaluated for change in the effect of plasma lipoprotein cholesterol level (HDL) at a dose of 32 mg/kg/day. The series is classed as ADME, organism-based, Canis lupus familiaris. The following applies: dog, in vivo. In short, it runs like this:
as §3

Series [13] deals with Canis familiaris. In words: Compound was evaluated for change in the effect of plasma lipoprotein cholesterol level (LDL) at a dose of 10 mg/kg/day. The series is classed as ADME, organism-based, Canis lupus familiaris. The following applies: dog, in vivo. In short, it runs like this: as §3
The subject of series [14] is Canis familiaris. In words: Compound was evaluated for change in the effect of plasma lipoprotein cholesterol level (LDL) at a dose of 3.2 mg/kg/day. The following applies: dog, in vivo. The series is classed as ADME, organism-based, Canis lupus familiaris. Put shortly:
as §3

Series [15] has as its system Canis familiaris. In words: Compound was evaluated for change in the effect of plasma lipoprotein cholesterol level (LDL) at a dose of 32 mg/kg/day. The following applies: dog, in vivo. The series is classed as ADME, organism-based, Canis lupus familiaris. In short, it runs like this:
as §3

Series [16] relates to Canis familiaris. In words: Compound was evaluated for artherogenic index in plasma lipoprotein cholesterol level (LDL cholesterol / HDL cholesterol) at a dose of 10 mg/kg/day. The following applies: dog, in vivo. Type of series: ADME, organism-based, Canis lupus familiaris. Put shortly:
as §3

The test system of series [17] is Canis familiaris. In words: Compound was evaluated for artherogenic index in plasma lipoprotein cholesterol level (LDL cholesterol / HDL cholesterol) at a dose of 3.2 mg/kg/day. The series is classed as ADME, organism-based, Canis lupus familiaris. The following applies: dog, in vivo. Put shortly:
as §3

In series [18] the test system is Canis familiaris. In words: Compound was evaluated for artherogenic index in plasma lipoprotein cholesterol level (LDL cholesterol / HDL cholesterol) at a dose of 32 mg/kg/day. The following applies: dog, in vivo. The series is classed as ADME, organism-based, Canis lupus familiaris. Put shortly:
as §3

Turning to `CCCN(C/C=C/C#CC(C)(C)C)Cc1cccc(OCC(C)(C)OCc2ccsc2)c1`, the logP in [1] (read-out: logP) worked out at 7.83. For the same compound, the IC50 in series [2] (Canis lupus familiaris) came to 51 nM; in series [3] (Homo sapiens) it was 31 nM.

As to `CN(C/C=C/C#CC(C)(C)C)Cc1cccc(OCC(C)(C)OCc2ccsc2)c1`, in series [1] (read-out: logP), the logP was found to be 6.78. Besides, the values for the IC50 in series [2] (Canis lupus familiaris) and in series [3] (Homo sapiens) were 77 nM and 11 nM, respectively.

`CCN(C/C=C/C#CC(C)(C)C)Cc1cccc(OCC(C)(C)OC(=O)c2ccsc2)c1`: in series [1] (read-out: logP), the logP came to 7.48. Also, the IC50 in series [2] (Canis lupus familiaris) came out at 370 nM; in [3] (Homo sapiens), 23 nM.

In series [4], `CC[C@H](C)C(=O)O[C@H]1C[C@H](O)C=C2C=C[C@H](C)[C@H](CC[C@@H](O)C[C@@H](O)CC(=O)O)[C@H]21` [PRAVASTATIN] had an IC50 of […].

For the compound `CCN(C/C=C/C#CC(C)(C)C)Cc1cccc(OCCOCc2ccsc2)c1`, the logP in series [1] (read-out: logP) stood at 6.6. Besides, the IC50 is 230 nM in [2] (Canis lupus familiaris) and 25 nM in [3] (Homo sapiens).

As for `CCN(C/C=C/C#CC(C)(C)C)Cc1cccc(OCC(C)(C)OCc2ccsc2)c1`, the logP in [1] (read-out: logP) was 7.3. For the same compound, the half-maximal inhibitory concentration (IC50) was found to be 34 nM in series [2] and 5.4 nM in series [3] (Homo sapiens).

`CC(C)n1c(/C=C/[C@H](O)C[C@H](O)CC(=O)O)c(-c2ccc(F)cc2)c2ccccc21` [FLUVASTATIN] came in with an IC50 in [4] of 28 nM. This counts as double-digit nanomolar.

For the compound `CCN(C/C=C/C#CC(C)(C)C)Cc1cccc(OCc2cc(-c3ccsc3)cs2)c1`, the logP in [1] (read-out: logP) was 8.19. The IC50 in series [2] (Canis lupus familiaris) was found to be 43 nM; in series [3] (Homo sapiens), 7.2 nM; in [8], 36 nM. Besides, in series [5], the AUC(0-t) at 8 h came out at 1390 ng·h/mL. The same compound returned a bioavailability in series [6] of 16.5%. Further, in [7], the highest concentration (Cmax) came out at 329 ng/mL. Further, in series [9], the Tmax came out at 1.67 h.

For `CCC(C)(C)C(=O)O[C@H]1C[C@@H](C)C=C2C=C[C@H](C)[C@H](CC[C@@H]3C[C@@H](O)CC(=O)O3)[C@H]21` [SIMVASTATIN], in [4], it took 40 nM to reach half-maximal inhibition (IC50).

In turn, `CCN(C/C=C/C#CC(C)(C)C)Cc1cccc(OCC(C)(C)OCc2ccsc2)c1.Cl` gave a logP in series [1] of 7.3. In addition, the HDL in [10] is given as -14%; in series [11] it was 0%; in [12] it was -27%. For the same compound, the LDL is listed as -47% in [13], -2% in [14] and -61% in series [15]. In addition, the 50% inhibitory concentration (IC50) in [2] worked out at 14 nM; in [3], 9.8 nM; in series [8] it was 25 nM. Further, the Activity in series [16] is given as -38%; in series [17], -2%; in series [18], -47%. In series [5], this compound displayed an area under the curve AUC(0-t) at 8 h of 1870 ng·h/mL. Also, in [6], the bioavailability is 32.9%. In [7], the Cmax came out at 486 ng/mL. For the same compound, the Tmax in series [9] was found to be 1.17 h.

`CCN(C/C=C/C#CC(C)(C)C)Cc1cccc(OCC(CC)(CC)OCc2ccsc2)c1`: the logP in series [1] (read-out: logP) was determined as 8.36. Also, in [3] (Homo sapiens), the IC50 turned out to be 120 nM.

`C=CCC(CC=C)(COc1cccc(CN(CC)C/C=C/C#CC(C)(C)C)c1)OCc1ccsc1`: in [1] (read-out: logP), the logP turned out to be 8.45. In [3] (Homo sapiens), this compound yielded an IC50 of 160 nM.
